Data from ChEMBL document CHEMBL4818993, “Installation of an aryl boronic acid function into the external section of N-aryl-oxazolidinones: Synthesis and antimicrobial evaluation” (2021).
In brackets after ≈: the same amount, converted by molar mass.

tested on: not listed separately; assay: Efflux ratio of MIC for Escherichia coli 25922 to MIC for Escherichia coli JW5503; assay type: functional; settings: not given
How it was run: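 Ratio of the MIC against wild-type E. coli ATCC 25922 to the MIC against the tolC deletion mutant JW5503. Both MICs were read after 24 h, n = 3. Not determined when the MIC was >50 μM for both strains.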

Structure (SMILES) | Ratio
CC(=O)NC[C@H]1CN(c2ccc(-c3ccc(CNC(=O)c4ccc(B(O)O)cc4)cc3)c(F)c2)C(=O)O1 | > 64
CC(=O)NC[C@H]1CN(c2ccc(-c3ccc(CNC(=O)c4cccc(B(O)O)c4)cc3)c(F)c2)C(=O)O1 | > 64
CC(=O)NCC1CN(c2ccc(-c3ccc(COC(=O)c4ccc(B(O)O)cc4)cc3)c(F)c2)C(=O)O1 (configuration not stated) | > 8
CC(=O)NCC1CN(c2ccc(-c3ccc(COC(=O)c4ccc(B(O)O)c(Cl)c4)cc3)c(F)c2)C(=O)O1 (configuration not stated) | > 2
CC(=O)NC[C@H]1CN(c2ccc(-c3ccc(O)cc3)c(F)c2)C(=O)O1 | > 32
CC(=O)NC[C@H]1CN(c2ccc(N3CCOCC3)c(F)c2)C(=O)O1 [LINEZOLID] | > 1
CC(=O)NCC1CN(c2ccc(-c3ccc(COC(=O)c4ccc(B(O)O)cc4F)cc3)c(F)c2)C(=O)O1 (configuration not stated) | > 2
CC(=O)NCC1CN(c2ccc(-c3ccc(COC(=O)c4ccc(B(O)O)cc4Cl)cc3)c(F)c2)C(=O)O1 (configuration not stated) | > 2
CC(=O)NC[C@H]1CN(c2ccc(-c3cccc(CO)c3)c(F)c2)C(=O)O1 | > 16

tested on: Enterococcus faecium; assay: Antibacterial activity against vancomycin resistant Enterococcus faecium 700221 assessed as inhibition of bacterial growth measured after 24 hrs; assay type: functional; settings: not given

Structure (SMILES) | MIC
CC(=O)NC[C@H]1CN(c2ccc(-c3ccc(CNC(=O)c4ccc(B(O)O)cc4)cc3)c(F)c2)C(=O)O1 | 0.39 µM (≈ 0.197 µg/mL)
CC(=O)NC[C@H]1CN(c2ccc(-c3ccc(CNC(=O)c4cccc(B(O)O)c4)cc3)c(F)c2)C(=O)O1 | 0.78 µM (≈ 0.394 µg/mL)
CC(=O)NCC1CN(c2ccc(-c3ccc(COC(=O)c4ccc(B(O)O)cc4)cc3)c(F)c2)C(=O)O1 (configuration not stated) | 1.56 µM (≈ 0.79 µg/mL)
CC(=O)NCC1CN(c2ccc(-c3ccc(COC(=O)c4ccc(B(O)O)c(Cl)c4)cc3)c(F)c2)C(=O)O1 (configuration not stated) | 1.56 µM (≈ 0.844 µg/mL)
CC(=O)NC[C@H]1CN(c2ccc(-c3ccc(O)cc3)c(F)c2)C(=O)O1 | 0.39 µM (≈ 0.134 µg/mL)
CC(=O)NC[C@H]1CN(c2ccc(N3CCOCC3)c(F)c2)C(=O)O1 [LINEZOLID] | 6.25 µM (≈ 2.11 µg/mL)
CC(=O)NCC1CN(c2ccc(-c3ccc(COC(=O)c4ccc(B(O)O)cc4F)cc3)c(F)c2)C(=O)O1 (configuration not stated) | 1.56 µM (≈ 0.818 µg/mL)
CC(=O)NCC1CN(c2ccc(-c3ccc(COC(=O)c4ccc(B(O)O)cc4Cl)cc3)c(F)c2)C(=O)O1 (configuration not stated) | 3.13 µM (≈ 1.69 µg/mL)
CC(=O)NC[C@H]1CN(c2ccc(-c3cccc(CO)c3)c(F)c2)C(=O)O1 | 1.56 µM (≈ 0.559 µg/mL)

tested on: Enterococcus faecalis; assay: Antibacterial activity against Enterococcus faecalis 29212 assessed as inhibition of bacterial growth measured after 24 hrs; settings: Enterococcus faecalis, 29212, 24 h

Structure (SMILES) | MIC
CC(=O)NC[C@H]1CN(c2ccc(-c3ccc(CNC(=O)c4ccc(B(O)O)cc4)cc3)c(F)c2)C(=O)O1 | 0.39 µM (≈ 0.197 µg/mL)
CC(=O)NC[C@H]1CN(c2ccc(-c3ccc(CNC(=O)c4cccc(B(O)O)c4)cc3)c(F)c2)C(=O)O1 | 0.39 µM (≈ 0.197 µg/mL)
CC(=O)NCC1CN(c2ccc(-c3ccc(COC(=O)c4ccc(B(O)O)cc4)cc3)c(F)c2)C(=O)O1 (configuration not stated) | 3.13 µM (≈ 1.58 µg/mL)
CC(=O)NCC1CN(c2ccc(-c3ccc(COC(=O)c4ccc(B(O)O)c(Cl)c4)cc3)c(F)c2)C(=O)O1 (configuration not stated) | 1.56 µM (≈ 0.844 µg/mL)
CC(=O)NC[C@H]1CN(c2ccc(-c3ccc(O)cc3)c(F)c2)C(=O)O1 | 0.39 µM (≈ 0.134 µg/mL)
CC(=O)NC[C@H]1CN(c2ccc(N3CCOCC3)c(F)c2)C(=O)O1 [LINEZOLID] | 6.25 µM (≈ 2.11 µg/mL)
CC(=O)NCC1CN(c2ccc(-c3ccc(COC(=O)c4ccc(B(O)O)cc4F)cc3)c(F)c2)C(=O)O1 (configuration not stated) | 1.56 µM (≈ 0.818 µg/mL)
CC(=O)NCC1CN(c2ccc(-c3ccc(COC(=O)c4ccc(B(O)O)cc4Cl)cc3)c(F)c2)C(=O)O1 (configuration not stated) | 3.13 µM (≈ 1.69 µg/mL)
CC(=O)NC[C@H]1CN(c2ccc(-c3cccc(CO)c3)c(F)c2)C(=O)O1 | 1.56 µM (≈ 0.559 µg/mL)

tested on: Staphylococcus aureus; assay: Antibacterial activity against Methicillin resistant Staphylococcus aureus 43300 assessed as inhibition of bacterial growth measured after 24 hrs; assay type: functional; settings: not given

Structure (SMILES) | MIC
CC(=O)NC[C@H]1CN(c2ccc(-c3ccc(CNC(=O)c4ccc(B(O)O)cc4)cc3)c(F)c2)C(=O)O1 | 0.78 µM (≈ 0.394 µg/mL)
CC(=O)NC[C@H]1CN(c2ccc(-c3ccc(CNC(=O)c4cccc(B(O)O)c4)cc3)c(F)c2)C(=O)O1 | 0.78 µM (≈ 0.394 µg/mL)
CC(=O)NCC1CN(c2ccc(-c3ccc(COC(=O)c4ccc(B(O)O)cc4)cc3)c(F)c2)C(=O)O1 (configuration not stated) | 1.56 µM (≈ 0.79 µg/mL)
CC(=O)NCC1CN(c2ccc(-c3ccc(COC(=O)c4ccc(B(O)O)c(Cl)c4)cc3)c(F)c2)C(=O)O1 (configuration not stated) | 1.56 µM (≈ 0.844 µg/mL)
CC(=O)NC[C@H]1CN(c2ccc(-c3ccc(O)cc3)c(F)c2)C(=O)O1 | 0.78 µM (≈ 0.269 µg/mL)
CC(=O)NC[C@H]1CN(c2ccc(N3CCOCC3)c(F)c2)C(=O)O1 [LINEZOLID] | 6.25 µM (≈ 2.11 µg/mL)
CC(=O)NCC1CN(c2ccc(-c3ccc(COC(=O)c4ccc(B(O)O)cc4F)cc3)c(F)c2)C(=O)O1 (configuration not stated) | 1.56 µM (≈ 0.818 µg/mL)
CC(=O)NCC1CN(c2ccc(-c3ccc(COC(=O)c4ccc(B(O)O)cc4Cl)cc3)c(F)c2)C(=O)O1 (configuration not stated) | 3.13 µM (≈ 1.69 µg/mL)
CC(=O)NC[C@H]1CN(c2ccc(-c3cccc(CO)c3)c(F)c2)C(=O)O1 | 1.56 µM (≈ 0.559 µg/mL)

tested on: Escherichia coli; assay: Antibacterial activity against Escherichia coli JW5503 delta tolC mutant assessed as inhibition of bacterial growth measured after 24 hrs; settings: JW5503, 24 h

Structure (SMILES) | MIC
CC(=O)NC[C@H]1CN(c2ccc(-c3ccc(CNC(=O)c4ccc(B(O)O)cc4)cc3)c(F)c2)C(=O)O1 | 0.78 µM (≈ 0.394 µg/mL)
CC(=O)NC[C@H]1CN(c2ccc(-c3ccc(CNC(=O)c4cccc(B(O)O)c4)cc3)c(F)c2)C(=O)O1 | 0.78 µM (≈ 0.394 µg/mL)
CC(=O)NCC1CN(c2ccc(-c3ccc(COC(=O)c4ccc(B(O)O)cc4)cc3)c(F)c2)C(=O)O1 (configuration not stated) | 6.25 µM (≈ 3.16 µg/mL)
CC(=O)NCC1CN(c2ccc(-c3ccc(COC(=O)c4ccc(B(O)O)c(Cl)c4)cc3)c(F)c2)C(=O)O1 (configuration not stated) | 25 µM (≈ 13.5 µg/mL)
CC(=O)NC[C@H]1CN(c2ccc(-c3ccc(O)cc3)c(F)c2)C(=O)O1 | 1.56 µM (≈ 0.537 µg/mL)
CC(=O)NC[C@H]1CN(c2ccc(N3CCOCC3)c(F)c2)C(=O)O1 [LINEZOLID] | 75 µM (≈ 25.3 µg/mL)
CC(=O)NCC1CN(c2ccc(-c3ccc(COC(=O)c4ccc(B(O)O)cc4F)cc3)c(F)c2)C(=O)O1 (configuration not stated) | 25 µM (≈ 13.1 µg/mL)
CC(=O)NCC1CN(c2ccc(-c3ccc(COC(=O)c4ccc(B(O)O)cc4Cl)cc3)c(F)c2)C(=O)O1 (configuration not stated) | 25 µM (≈ 13.5 µg/mL)
CC(=O)NC[C@H]1CN(c2ccc(-c3cccc(CO)c3)c(F)c2)C(=O)O1 | 3.13 µM (≈ 1.12 µg/mL)

tested on: Enterococcus faecium; assay: Antibacterial activity against Enterococcus faecium 35667 assessed as inhibition of bacterial growth measured after 24 hrs; assay type: functional; settings: not given

Structure (SMILES) | MIC
CC(=O)NC[C@H]1CN(c2ccc(-c3ccc(CNC(=O)c4ccc(B(O)O)cc4)cc3)c(F)c2)C(=O)O1 | 0.39 µM (≈ 0.197 µg/mL)
CC(=O)NC[C@H]1CN(c2ccc(-c3ccc(CNC(=O)c4cccc(B(O)O)c4)cc3)c(F)c2)C(=O)O1 | 0.78 µM (≈ 0.394 µg/mL)
CC(=O)NCC1CN(c2ccc(-c3ccc(COC(=O)c4ccc(B(O)O)cc4)cc3)c(F)c2)C(=O)O1 (configuration not stated) | 3.23 µM (≈ 1.64 µg/mL)
CC(=O)NCC1CN(c2ccc(-c3ccc(COC(=O)c4ccc(B(O)O)c(Cl)c4)cc3)c(F)c2)C(=O)O1 (configuration not stated) | 1.56 µM (≈ 0.844 µg/mL)
CC(=O)NC[C@H]1CN(c2ccc(-c3ccc(O)cc3)c(F)c2)C(=O)O1 | 0.78 µM (≈ 0.269 µg/mL)
CC(=O)NC[C@H]1CN(c2ccc(N3CCOCC3)c(F)c2)C(=O)O1 [LINEZOLID] | 12.5 µM (≈ 4.22 µg/mL)
CC(=O)NCC1CN(c2ccc(-c3ccc(COC(=O)c4ccc(B(O)O)cc4F)cc3)c(F)c2)C(=O)O1 (configuration not stated) | 1.56 µM (≈ 0.818 µg/mL)
CC(=O)NCC1CN(c2ccc(-c3ccc(COC(=O)c4ccc(B(O)O)cc4Cl)cc3)c(F)c2)C(=O)O1 (configuration not stated) | 3.13 µM (≈ 1.69 µg/mL)
CC(=O)NC[C@H]1CN(c2ccc(-c3cccc(CO)c3)c(F)c2)C(=O)O1 | 1.56 µM (≈ 0.559 µg/mL)

tested on: Staphylococcus aureus; assay: Antibacterial activity against Staphylococcus aureus 29213 assessed as inhibition of bacterial growth measured after 24 hrs; assay type: functional; settings: not given

Structure (SMILES) | MIC
CC(=O)NC[C@H]1CN(c2ccc(-c3ccc(CNC(=O)c4ccc(B(O)O)cc4)cc3)c(F)c2)C(=O)O1 | 0.78 µM (≈ 0.394 µg/mL)
CC(=O)NC[C@H]1CN(c2ccc(-c3ccc(CNC(=O)c4cccc(B(O)O)c4)cc3)c(F)c2)C(=O)O1 | 0.78 µM (≈ 0.394 µg/mL)
CC(=O)NCC1CN(c2ccc(-c3ccc(COC(=O)c4ccc(B(O)O)cc4)cc3)c(F)c2)C(=O)O1 (configuration not stated) | 3.13 µM (≈ 1.58 µg/mL)
CC(=O)NCC1CN(c2ccc(-c3ccc(COC(=O)c4ccc(B(O)O)c(Cl)c4)cc3)c(F)c2)C(=O)O1 (configuration not stated) | 1.56 µM (≈ 0.844 µg/mL)
CC(=O)NC[C@H]1CN(c2ccc(-c3ccc(O)cc3)c(F)c2)C(=O)O1 | 0.78 µM (≈ 0.269 µg/mL)
CC(=O)NC[C@H]1CN(c2ccc(N3CCOCC3)c(F)c2)C(=O)O1 [LINEZOLID] | 6.25 µM (≈ 2.11 µg/mL)
CC(=O)NCC1CN(c2ccc(-c3ccc(COC(=O)c4ccc(B(O)O)cc4F)cc3)c(F)c2)C(=O)O1 (configuration not stated) | 1.56 µM (≈ 0.818 µg/mL)
CC(=O)NCC1CN(c2ccc(-c3ccc(COC(=O)c4ccc(B(O)O)cc4Cl)cc3)c(F)c2)C(=O)O1 (configuration not stated) | 3.13 µM (≈ 1.69 µg/mL)
CC(=O)NC[C@H]1CN(c2ccc(-c3cccc(CO)c3)c(F)c2)C(=O)O1 | 3.13 µM (≈ 1.12 µg/mL)

tested on: Enterococcus faecalis; assay: Antibacterial activity against vancomycin resistant Enterococcus faecalis 51575 assessed as inhibition of bacterial growth measured after 24 hrs; assay type: functional; settings: not given

Structure (SMILES) | MIC
CC(=O)NC[C@H]1CN(c2ccc(-c3ccc(CNC(=O)c4ccc(B(O)O)cc4)cc3)c(F)c2)C(=O)O1 | 0.39 µM (≈ 0.197 µg/mL)
CC(=O)NC[C@H]1CN(c2ccc(-c3ccc(CNC(=O)c4cccc(B(O)O)c4)cc3)c(F)c2)C(=O)O1 | 0.39 µM (≈ 0.197 µg/mL)
CC(=O)NCC1CN(c2ccc(-c3ccc(COC(=O)c4ccc(B(O)O)cc4)cc3)c(F)c2)C(=O)O1 (configuration not stated) | 1.56 µM (≈ 0.79 µg/mL)
CC(=O)NCC1CN(c2ccc(-c3ccc(COC(=O)c4ccc(B(O)O)c(Cl)c4)cc3)c(F)c2)C(=O)O1 (configuration not stated) | 1.56 µM (≈ 0.844 µg/mL)
CC(=O)NC[C@H]1CN(c2ccc(-c3ccc(O)cc3)c(F)c2)C(=O)O1 | 0.39 µM (≈ 0.134 µg/mL)
CC(=O)NC[C@H]1CN(c2ccc(N3CCOCC3)c(F)c2)C(=O)O1 [LINEZOLID] | 6.25 µM (≈ 2.11 µg/mL)
CC(=O)NCC1CN(c2ccc(-c3ccc(COC(=O)c4ccc(B(O)O)cc4F)cc3)c(F)c2)C(=O)O1 (configuration not stated) | 1.56 µM (≈ 0.818 µg/mL)
CC(=O)NCC1CN(c2ccc(-c3ccc(COC(=O)c4ccc(B(O)O)cc4Cl)cc3)c(F)c2)C(=O)O1 (configuration not stated) | 3.13 µM (≈ 1.69 µg/mL)
CC(=O)NC[C@H]1CN(c2ccc(-c3cccc(CO)c3)c(F)c2)C(=O)O1 | 3.13 µM (≈ 1.12 µg/mL)
